From ChEMBL document CHEMBL1275524, “Activities of antifungal agents against yeasts and filamentous fungi: assessment according to the methodology of the European Committee on Antimicrobial Susceptibility Testing” (2008)
Converted amounts (≈) assume the structure as drawn.

Columns and labels:
[1] = test system: Aspergillus terreus; assay: Antifungal activity against Aspergillus terreus by EUCAST method; assay type: functional
[2] = test system: Geotrichum candidum; assay: Antifungal activity against Geotrichum candidum; assay type: functional
[3] = test system: Rhizopus; assay: Antifungal activity against Rhizopus species; assay type: functional
Outline: (§1)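 Broth microdilution following the EUCAST reference procedure for spore-forming moulds, in flat-bottom plates with RPMI 1640 plus 2% glucose. Inoculum was 2 × 10^5 to 5 × 10^5 CFU/ml. MICs were read visually at 24 and 48 h as 100% growth reduction versus a drug-free control for polyenes and azoles. MEC was used for caspofungin. Tests were run in duplicate and repeated twice.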

[4] = test system: Saccharomyces cerevisiae; assay: Antifungal activity against Saccharomyces cerevisiae; assay type: functional
Outline: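 Broth microdilution following EUCAST for fermentative yeasts, in flat-bottom plates with RPMI 1640 plus 2% glucose. Inoculum was 0.5 × 10^5 to 2.5 × 10^5 CFU/ml. End points were read spectrophotometrically at 24 h: ≥90% growth reduction versus a drug-free control for amphotericin B, and 50% OD reduction for azoles and caspofungin. MFC was the lowest concentration giving 99% killing.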

[5] = test system: Rhizopus arrhizus; assay: Antifungal activity against Rhizopus oryzae; assay type: functional; outline: as §1
[6] = test system: Trichosporon inkin; assay: Antifungal activity against Trichosporon inkin by EUCAST method; assay type: functional
Outline: (§2)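 Nonfermentative yeasts were tested by the EUCAST microdilution recommendations with one change: plates were sealed and agitated at 350 rpm and 30°C for 48 h.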

[7] = test system: Curvularia lunata; assay: Antifungal activity against Curvularia lunata; assay type: functional
[8] = test system: Rhizomucor; assay: Antifungal activity against Rhizomucor species; assay type: functional
[9] = test system: Pichia kudriavzevii; assay: Antifungal activity against Candida krusei; assay type: functional
Outline: (§3)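 EUCAST broth microdilution for yeasts in flat-bottom plates, RPMI 1640 with 2% glucose, inoculum 0.5 × 105 to 2.5 × 10^5 CFU/ml. […] MFC is the lowest concentration giving 99% killing.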

[10] = test system: Lomentospora prolificans; assay: Antifungal activity against Scedosporium prolificans; assay type: functional; outline: as §1
[11] = Antifungal activity against Cryptococcus neoformans var. neoformans by EUCAST method; assay type: functional; conditions: Cryptococcus deneoformans
Outline: (§4)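 EUCAST yeast microdilution, modified for nonfermentative yeasts: plates were sealed and agitated at 350 rpm and 30°C for 48 h.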

[12] = test system: Clavispora lusitaniae; assay: Antifungal activity against Candida lusitaniae; assay type: functional
Outline: (§5)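 Broth microdilution in flat-bottom plates in RPMI 1640 with 2% glucose; inoculum 0.5 × 105 to 2.5 × 10^5 CFU/ml. MICs were read spectrophotometrically at 24 h. AMB endpoint: ≥90% growth reduction vs drug-free control well. Azole and CPF endpoint: 50% reduction in optical density. MFC was taken as the lowest concentration giving 99% killing.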

[13] = test system: Absidia; assay: Antifungal activity against Absidia species; assay type: functional
[14] = Antifungal activity against Rhizopus microsporus var. oligosporus; assay type: functional; outline: as §1
[15] = Antifungal activity against Rhinocladiella aquaspersa; assay type: functional
Outline: (§6)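 Dematiaceous fungi were tested by the EUCAST spore-forming mold reference procedure: flat-bottom microdilution plates, RPMI 1640 plus 2% glucose, inoculum 2 × 105 to 5 × 10^5 CFU/ml. Endpoints were read visually at 24 and 48 h. Polyenes and azoles: 100% growth reduction vs drug-free control. CPF: minimum effective concentration. Run in duplicate and repeated twice.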

[16] = test system: Fusarium oxysporum; assay: Antifungal activity against Fusarium oxysporum; assay type: functional
[17] = test system: Penicillium sp.; assay: Antifungal activity against Penicillium species; assay type: functional
[18] = test system: Trichosporon asahii; assay: Antifungal activity against Trichosporon asahii by EUCAST method; assay type: functional; outline: as §2
[19] = test system: Saccharomyces cerevisiae; assay: Antifungal activity against Saccharomyces cerevisiae by EUCAST method; assay type: functional; outline: as §3
[20] = test system: Geotrichum candidum; assay: Antifungal activity against Geotrichum candidum by EUCAST method; assay type: functional
[21] = test system: Aspergillus flavus; assay: Antifungal activity against Aspergillus flavus; assay type: functional
[22] = test system: Cryptococcus gattii; assay: Antifungal activity against Cryptococcus neoformans var. gattii; assay type: functional, Cryptococcus bacillisporus; outline: as §4
[23] = test system: Mucor hiemalis; assay: Antifungal activity against Mucor hiemalis; assay type: functional
[24] = test system: Nakaseomyces glabratus; assay: Antifungal activity against Candida glabrata; assay type: functional; outline: as §5
[25] = test system: Aspergillus niger; assay: Antifungal activity against Aspergillus niger; assay type: functional
[26] = test system: Trichosporon inkin; assay: Antifungal activity against Trichosporon inkin; assay type: functional; outline: as §2
[27] = test system: Candida tropicalis; assay: Antifungal activity against Candida tropicalis by EUCAST method; assay type: functional; outline: as §5
[28] = test system: Meyerozyma guilliermondii; assay: Antifungal activity against Candida guilliermondii; assay type: functional; outline: as §5
[29] = test system: Candida parapsilosis; assay: Antifungal activity against Candida parapsilosis by EUCAST method; assay type: functional; conditions: Lodderomyces parapsilosis; outline: as §5
[30] = test system: Meyerozyma guilliermondii; assay: Antifungal activity against Candida guilliermondii by EUCAST method; assay type: functional; outline: as §5
[31] = test system: Trichosporon asahii; assay: Antifungal activity against Trichosporon asahii; assay type: functional; outline: as §2
[32] = test system: Aspergillus fumigatus; assay: Antifungal activity against Aspergillus fumigatus; assay type: functional
[33] = test system: Aspergillus flavus; assay: Antifungal activity against Aspergillus flavus by EUCAST method; assay type: functional
[34] = test system: Aspergillus niger; assay: Antifungal activity against Aspergillus niger by EUCAST method; assay type: functional
[35] = test system: Curvularia australiensis; assay: Antifungal activity against Bipolaris australiensis; assay type: functional; outline: as §6
[36] = test system: Candida tropicalis; assay: Antifungal activity against Candida tropicalis; assay type: functional; outline: as §5
[37] = test system: Cunninghamella; assay: Antifungal activity against Cunninghamella species; assay type: functional
[38] = test system: Cunninghamella; assay: Antifungal activity against Cunninghamella species by EUCAST method; assay type: functional
[39] = test system: Talaromyces marneffei; assay: Antifungal activity against Penicillium marneffei; assay type: functional
[40] = test system: Nakaseomyces glabratus; assay: Antifungal activity against Candida glabrata by EUCAST method; assay type: functional; outline: as §5
[41] = test system: Candida albicans; assay: Antifungal activity against Candida albicans; assay type: functional; outline: as §5
[42] = test system: Fusarium solani; assay: Antifungal activity against Fusarium solani; assay type: functional
[43] = test system: Candida albicans; assay: Antifungal activity against Candida albicans by EUCAST method; assay type: functional; outline: as §5
[44] = test system: Pichia kudriavzevii; assay: Antifungal activity against Candida krusei by EUCAST method; assay type: functional; outline: as §5
[45] = test system: Lichtheimia corymbifera; assay: Antifungal activity against Absidia corymbifera; assay type: functional
[46] = test system: Scedosporium apiospermum; assay: Antifungal activity against Scedosporium apiospermum; assay type: functional; outline: as §1
[47] = test system: Clavispora lusitaniae; assay: Antifungal activity against Candida lusitaniae by EUCAST method; assay type: functional; outline: as §5
[48] = test system: Sporothrix schenckii; assay: Antifungal activity against Sporothrix schenckii; assay type: functional; outline: as §1
[49] = test system: Aspergillus fumigatus; assay: Antifungal activity against Aspergillus fumigatus by EUCAST method; assay type: functional
[50] = test system: Candida parapsilosis; assay: Antifungal activity against Candida parapsilosis; assay type: functional; conditions: Lodderomyces parapsilosis; outline: as §5
[51] = test system: Cryptococcus gattii; assay: Antifungal activity against Cryptococcus neoformans var. gattii by EUCAST method; assay type: functional, Cryptococcus bacillisporus; outline: as §4
[52] = Antifungal activity against Cryptococcus neoformans var. neoformans; assay type: functional; conditions: Cryptococcus deneoformans; outline: as §4
[53] = test system: Aspergillus terreus; assay: Antifungal activity against Aspergillus terreus; assay type: functional
[54] = test system: Mucor; assay: Antifungal activity against Mucor species; assay type: functional

With `C[C@@H](c1ncncc1F)[C@](O)(Cn1cncn1)c1ccc(F)cc1F` [VORICONAZOLE] as the molecule, how does the MIC [1] read?
The MIC was 0.29 µg/mL (≈ 0.83 µM).

What about the MFC [2] of the same molecule?
The MFC was greater than 4 µg/mL.

And the MFC [3]?
The MFC was greater than 8 µg/mL.

And the MFC [4]?
The MFC was greater than 4 µg/mL.

What about the MFC [5] of the same molecule?
Its MFC is greater than 8 µg/mL.

What about the MIC [6] of the same molecule?
The MIC was 0.05 µg/mL (≈ 0.143 µM).

And the MFC [7]?
Its MFC is greater than 8 µg/mL.

What about the MFC [8] of the same molecule?
The MFC was greater than 8 µg/mL.

And the MFC [9]?
The MFC was 0.5 µg/mL (≈ 1.43 µM).

And the MFC [10]?
Its MFC is greater than 8 µg/mL.

What about the MIC [11] of the same molecule?
Its MIC is 0.05 µg/mL (≈ 0.143 µM).

What about the MFC [12] of the same molecule?
The MFC was 0.06 µg/mL (≈ 0.172 µM).

What about the MFC [13] of the same molecule?
Its MFC is greater than 8 µg/mL.

What about the MFC [14] of the same molecule?
Its MFC is greater than 8 µg/mL.

What about the MFC [15] of the same molecule?
The MFC was greater than 8 µg/mL.

And the MFC [16]?
Its MFC is greater than 8 µg/mL.

And the MFC [17]?
Its MFC is greater than 8 µg/mL.

What about the MIC [18] of the same molecule?
Its MIC is 0.04 µg/mL (≈ 0.115 µM).

And the MIC [19]?
Its MIC is 0.29 µg/mL (≈ 0.83 µM).

And the MIC [20]?
Its MIC is 0.25 µg/mL (≈ 0.716 µM).

What about the MFC [21] of the same molecule?
The MFC was 1 µg/mL (≈ 2.86 µM).

What about the MFC [22] of the same molecule?
The MFC was 0.125 µg/mL (≈ 0.358 µM).

What about the MFC [23] of the same molecule?
The MFC was greater than 8 µg/mL.

And the MFC [24]?
The MFC was greater than 4 µg/mL.

And the MFC [25]?
The MFC was 2 µg/mL (≈ 5.73 µM).

What about the MFC [26] of the same molecule?
Its MFC is 0.03 µg/mL (≈ 0.0859 µM).

What about the MIC [27] of the same molecule?
The MIC was 0.48 µg/mL (≈ 1.37 µM).

And the MFC [28]?
Its MFC is 0.25 µg/mL (≈ 0.716 µM).

And the MIC [29]?
The MIC was 0.08 µg/mL (≈ 0.229 µM).

What about the MIC [30] of the same molecule?
Its MIC is 0.24 µg/mL (≈ 0.687 µM).

And the MFC [31]?
Its MFC is greater than 8 µg/mL.

What about the MFC [32] of the same molecule?
The MFC was 0.5 µg/mL (≈ 1.43 µM).

And the MIC [33]?
Its MIC is 0.41 µg/mL (≈ 1.17 µM).

And the MIC [34]?
The MIC was 0.33 µg/mL (≈ 0.945 µM).

What about the MFC [35] of the same molecule?
The MFC was greater than 8 µg/mL.

What about the MFC [36] of the same molecule?
Its MFC is 0.12 µg/mL (≈ 0.344 µM).

What about the MFC [37] of the same molecule?
Its MFC is greater than 8 µg/mL.

And the MIC [38]?
Its MIC is greater than 8 µg/mL.

And the MFC [39]?
Its MFC is greater than 8 µg/mL.

And the MIC [40]?
The MIC was 1.66 µg/mL (≈ 4.75 µM).

What about the MFC [41] of the same molecule?
Its MFC is 0.06 µg/mL (≈ 0.172 µM).

What about the MFC [42] of the same molecule?
The MFC was greater than 8 µg/mL.

And the MIC [43]?
Its MIC is 0.13 µg/mL (≈ 0.372 µM).

What about the MIC [44] of the same molecule?
The MIC was 0.53 µg/mL (≈ 1.52 µM).

And the MFC [45]?
Its MFC is greater than 8 µg/mL.

And the MFC [46]?
The MFC was greater than 8 µg/mL.

What about the MIC [47] of the same molecule?
The MIC was 0.07 µg/mL (≈ 0.2 µM).

What about the MFC [48] of the same molecule?
The MFC was greater than 8 µg/mL.

And the MIC [49]?
Its MIC is 0.36 µg/mL (≈ 1.03 µM).

What about the MFC [50] of the same molecule?
Its MFC is 0.06 µg/mL (≈ 0.172 µM).

What about the MIC [51] of the same molecule?
The MIC was 0.05 µg/mL (≈ 0.143 µM).

And the MFC [52]?
Its MFC is 0.06 µg/mL (≈ 0.172 µM).

And the MFC [53]?
The MFC was 1 µg/mL (≈ 2.86 µM).

And the MFC [54]?
The MFC was greater than 8 µg/mL.
